Drawing on ChEMBL document CHEMBL1147494, “Differentiation of in vitro transcriptional repression and activation profiles of selective glucocorticoid modulators” (Bioorg Med Chem Lett, 2004), this text covers IC50, Activity and Efficacy for 15 compounds.

Where only a bound is given, the exact number is not on record here.

For one test, the target named is T1, Glucocorticoid receptor (Homo sapiens, UniProt P04150).
T1 sequence (P04150 whole entry): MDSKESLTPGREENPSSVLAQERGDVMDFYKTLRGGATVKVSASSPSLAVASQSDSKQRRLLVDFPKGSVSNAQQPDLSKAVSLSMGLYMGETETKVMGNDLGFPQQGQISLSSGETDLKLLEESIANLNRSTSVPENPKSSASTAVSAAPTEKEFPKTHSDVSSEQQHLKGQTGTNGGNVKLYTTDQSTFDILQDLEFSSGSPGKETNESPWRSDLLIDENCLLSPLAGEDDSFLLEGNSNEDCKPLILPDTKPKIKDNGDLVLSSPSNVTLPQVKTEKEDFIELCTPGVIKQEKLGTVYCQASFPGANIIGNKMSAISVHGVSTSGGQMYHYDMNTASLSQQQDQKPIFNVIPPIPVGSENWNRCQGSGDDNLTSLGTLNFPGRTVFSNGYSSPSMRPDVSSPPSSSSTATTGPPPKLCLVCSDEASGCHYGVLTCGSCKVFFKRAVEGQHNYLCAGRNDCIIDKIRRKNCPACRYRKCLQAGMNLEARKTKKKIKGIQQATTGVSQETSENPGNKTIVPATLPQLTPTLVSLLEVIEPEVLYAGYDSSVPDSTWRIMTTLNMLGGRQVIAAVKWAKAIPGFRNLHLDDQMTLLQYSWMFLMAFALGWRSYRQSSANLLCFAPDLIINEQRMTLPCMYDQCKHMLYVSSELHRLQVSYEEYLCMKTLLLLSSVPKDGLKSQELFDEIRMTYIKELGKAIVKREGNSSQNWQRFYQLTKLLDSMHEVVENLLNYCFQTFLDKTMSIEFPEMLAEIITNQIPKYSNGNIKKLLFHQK
Put plainly: Inhibition of transcriptional activation in CV-1 cells expressing glucocorticoid receptor. In kind it is functional, cell-based.
A word on the IC50: it is the concentration needed to halve the response being measured. A low value points to greater potency in that assay. With `COc1cccc2c1-c1ccc3c(c1[C@@H]([C@H]1C=C(C)CCC1)O2)C(C)=CC(C)(C)N3`, the IC50 was > 5000 nM.

Turning to `C=C(CO)CC1Oc2cccc(OC)c2-c2ccc3c(c21)C(C)=CC(C)(C)N3` (stereo not drawn), the IC50 came out at 310 nM.

`CC/C=C\CC1Oc2cccc(OC)c2-c2ccc3c(c21)C(C)=CC(C)(C)N3` (stereo not drawn) displayed an IC50 of 89 nM. This IC50 is about 3.5-fold lower than that of the compound before.

In turn, `C/C=C\CC1Oc2cccc(OC)c2-c2ccc3c(c21)C(C)=CC(C)(C)N3` (stereo not drawn) showed an IC50 of 39 nM.

In turn, `COc1cccc2c1-c1ccc3c(c1C(C1C=CCCC1)O2)C(C)=CC(C)(C)N3` (stereo not drawn) showed an IC50 of 13 nM. Against the preceding compound, the IC50 is about 3-fold lower.

Take `C=C(COC(C)=O)CC1Oc2cccc(OC)c2-c2ccc3c(c21)C(C)=CC(C)(C)N3` (stereo not drawn): half-maximal inhibition (IC50) was put at 310 nM.

As for `COc1cccc2c1-c1ccc3c(c1C(C/C=C/CO)O2)C(C)=CC(C)(C)N3` (stereo not drawn), the IC50 is > 5000 nM.

Turning to `C=C(C)CC1Oc2cccc(OC)c2-c2ccc3c(c21)C(C)=CC(C)(C)N3` (stereo not drawn), the IC50 is 66 nM.

The target of a further test is T1, Glucocorticoid receptor. Put plainly: Inhibition of transcriptional repression in CV-1 cells expressing glucocorticoid receptor. In kind it is functional, cell-based.
With `COc1cccc2c1-c1ccc3c(c1[C@@H]([C@H]1C=C(C)CCC1)O2)C(C)=CC(C)(C)N3`, the IC50 is 440 nM.

In the case of `C=C(CO)CC1Oc2cccc(OC)c2-c2ccc3c(c21)C(C)=CC(C)(C)N3` (stereo not drawn), the IC50 amounted to 141 nM.

On to `CC/C=C\CC1Oc2cccc(OC)c2-c2ccc3c(c21)C(C)=CC(C)(C)N3` (stereo not drawn), for which inhibition was half-maximal at 88 nM (IC50).

In turn, `C/C=C\CC1Oc2cccc(OC)c2-c2ccc3c(c21)C(C)=CC(C)(C)N3` (stereo not drawn) displayed an IC50 of 23 nM. Against the preceding compound, the IC50 is about 3.8-fold lower.

Consider `COc1cccc2c1-c1ccc3c(c1C(C1C=CCCC1)O2)C(C)=CC(C)(C)N3` (stereo not drawn), for which the IC50 worked out at 21 nM.

In turn, `C=C(COC(C)=O)CC1Oc2cccc(OC)c2-c2ccc3c(c21)C(C)=CC(C)(C)N3` (stereo not drawn) registered an IC50 of 141 nM.

For `COc1cccc2c1-c1ccc3c(c1C(C/C=C/CO)O2)C(C)=CC(C)(C)N3` (stereo not drawn), half-maximal inhibition (IC50) was put at 150 nM. The IC50 values of the last two compounds are within 1.5-fold of each other.

Compound `C=C(C)CC1Oc2cccc(OC)c2-c2ccc3c(c21)C(C)=CC(C)(C)N3` (stereo not drawn) registered an IC50 of 42 nM.

In the next test the target is T2, Progesterone receptor (Homo sapiens, UniProt P06401).
T2 sequence (P06401 whole entry): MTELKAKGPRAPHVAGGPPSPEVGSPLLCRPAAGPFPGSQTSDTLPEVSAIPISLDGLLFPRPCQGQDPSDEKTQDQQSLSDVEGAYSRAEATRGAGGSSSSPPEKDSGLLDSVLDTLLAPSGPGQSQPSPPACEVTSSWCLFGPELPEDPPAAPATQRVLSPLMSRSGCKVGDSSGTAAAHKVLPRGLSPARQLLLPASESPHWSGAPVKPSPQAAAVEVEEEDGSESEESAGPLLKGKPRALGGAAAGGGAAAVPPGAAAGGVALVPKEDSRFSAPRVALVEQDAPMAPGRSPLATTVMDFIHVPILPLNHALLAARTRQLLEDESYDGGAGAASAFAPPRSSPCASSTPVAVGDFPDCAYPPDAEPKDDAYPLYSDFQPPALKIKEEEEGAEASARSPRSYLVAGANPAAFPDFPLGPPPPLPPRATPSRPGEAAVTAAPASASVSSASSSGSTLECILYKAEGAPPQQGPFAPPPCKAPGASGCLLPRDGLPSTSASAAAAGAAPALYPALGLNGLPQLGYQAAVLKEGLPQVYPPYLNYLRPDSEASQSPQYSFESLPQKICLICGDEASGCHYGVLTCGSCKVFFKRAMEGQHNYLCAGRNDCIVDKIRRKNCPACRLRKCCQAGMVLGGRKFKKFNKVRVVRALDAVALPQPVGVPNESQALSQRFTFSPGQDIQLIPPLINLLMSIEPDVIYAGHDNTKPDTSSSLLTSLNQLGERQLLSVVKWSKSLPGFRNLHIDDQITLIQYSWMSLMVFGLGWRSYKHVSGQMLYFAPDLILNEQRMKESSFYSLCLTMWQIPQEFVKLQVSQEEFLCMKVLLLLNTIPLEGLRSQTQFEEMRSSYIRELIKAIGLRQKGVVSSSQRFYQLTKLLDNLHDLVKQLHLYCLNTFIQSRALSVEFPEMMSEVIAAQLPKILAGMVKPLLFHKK
Put plainly: Inhibition of transcriptional activation in cells expressing progesterone receptor isoform B. Type of test: functional.
Take `COc1c(O)ccc2c1-c1ccc3c(c1[C@H]([C@H]1C=C(C)CCC1)O2)C(C)=CC(C)(C)N3`: half-maximal inhibition (IC50) was put at 210 nM.

Another test addresses T3, Progesterone receptor (Homo sapiens) (UniProt P06401).
T3 sequence (whole entry): T2 sequence (P06401 whole entry)
Put plainly: In vitro binding affinity against progesterone receptor. The gist of the method: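 Competition binding assay against progesterone receptor. Replicates vary by value: single experiments in triplicate; two experiments with triplicate determinations (with standard deviation); or at least three separate experiments in triplicate (mean ± SEM).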
For the compound `COc1cccc2c1-c1ccc3c(c1C(C1C=CCCCC1)O2)C(C)=CC(C)(C)N3` (stereo not drawn), the Activity was > 5000 nM.

In the case of `C=CCC1Oc2cccc(OC)c2-c2ccc3c(c21)C(C)=CC(C)(C)N3` (stereo in doubt; 4a), the Activity turned out to be 1800 nM.

Turning to `COc1c(O)ccc2c1-c1ccc3c(c1[C@H]([C@H]1C=C(C)CCC1)O2)C(C)=CC(C)(C)N3`, the Activity turned out to be 52 nM.

Turning to `COc1cccc2c1-c1ccc3c(c1[C@@H]([C@H]1C=C(C)CCC1)O2)C(C)=CC(C)(C)N3`, the Activity is > 5000 nM.

In the case of `COc1cccc2c1-c1ccc3c(c1C(C1C=CCC1)O2)C(C)=CC(C)(C)N3` (stereo not drawn), the Activity was 2200 nM.

Turning to `C=C(CO)CC1Oc2cccc(OC)c2-c2ccc3c(c21)C(C)=CC(C)(C)N3` (stereo not drawn), the Activity was > 5000 nM.

For `CC/C=C\CC1Oc2cccc(OC)c2-c2ccc3c(c21)C(C)=CC(C)(C)N3` (stereo not drawn), the Activity is > 5000 nM.

Regarding `COc1cccc2c1-c1ccc3c(c1C(C1/C=C\CCCCC1)O2)C(C)=CC(C)(C)N3` (stereo not drawn), the Activity was > 5000 nM.

`C/C=C\CC1Oc2cccc(OC)c2-c2ccc3c(c21)C(C)=CC(C)(C)N3` (stereo not drawn) gave an Activity of 1200 nM.

Compound `COc1cccc2c1-c1ccc3c(c1C(C1C=CCCC1)O2)C(C)=CC(C)(C)N3` (stereo not drawn) had an Activity of 2400 nM.

Turning to `C=C(COC(C)=O)CC1Oc2cccc(OC)c2-c2ccc3c(c21)C(C)=CC(C)(C)N3` (stereo not drawn), the Activity is > 5000 nM.

As for `COc1cccc2c1-c1ccc3c(c1C(C/C=C/CO)O2)C(C)=CC(C)(C)N3` (stereo not drawn), the Activity was > 5000 nM.

On to `COc1cccc2c1-c1ccc3c(c1C(CC1=CCCCC1)O2)C(C)=CC(C)(C)N3` (stereo not drawn), for which the Activity is > 5000 nM.

Turning to `C=C(C)CC1Oc2cccc(OC)c2-c2ccc3c(c21)C(C)=CC(C)(C)N3` (stereo not drawn), the Activity was > 5000 nM.

Compound `C=CCC1Oc2cccc(OC)c2-c2ccc3c(c21)C(C)=CC(C)(C)N3` (stereo in doubt; (-)4a) came in with an Activity of 1300 nM.

A further test addresses T3, Progesterone receptor (Homo sapiens). Put plainly: Transcriptional activation in cells expressing progesterone receptor isoform B compared to progesterone. In kind it is functional.
In turn, `COc1c(O)ccc2c1-c1ccc3c(c1[C@H]([C@H]1C=C(C)CCC1)O2)C(C)=CC(C)(C)N3` had an Efficacy of 190%.
